# Screening data (PubChem)
# MsrA inhibitor: inhibitors of bovine MsrA; inhibition, % at 15.5 µM; AID 651718; purified bovine MsrA, absorbance read-out; actives 0.75% (n = 360,000);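 note: 0% = vehicle wells with enzyme and 100% = reference inhibitor wells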
# MsrA act: activators of bovine methionine sulfoxide reductase A | purified bovine MsrA, absorbance read-out | activation, % at 10.6 µM | actives 0.3% (n = 360,000) | AID 602163; in the data active = activation above about 7.5%;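 note: 0% = vehicle and 100% = reference activator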
# MC4R antag cAMP: blocks human MC4R cAMP signaling | P32245 | MC4R-expressing cells, MTII-stimulated cAMP, LANCE TR-FRET | inhibition, % at 6.5 µM | actives 0.48% (n = 360,000) | AID 540295;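 active = inhibition above its plate's cutoff, the mean of tested wells on that plate plus 3 SD, cut at about 29% in these data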;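 note: 0% = Melanotan II alone and 100% = Melanotan II plus saturating MCL0020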
# Target sequence (P32245 whole entry, looked up): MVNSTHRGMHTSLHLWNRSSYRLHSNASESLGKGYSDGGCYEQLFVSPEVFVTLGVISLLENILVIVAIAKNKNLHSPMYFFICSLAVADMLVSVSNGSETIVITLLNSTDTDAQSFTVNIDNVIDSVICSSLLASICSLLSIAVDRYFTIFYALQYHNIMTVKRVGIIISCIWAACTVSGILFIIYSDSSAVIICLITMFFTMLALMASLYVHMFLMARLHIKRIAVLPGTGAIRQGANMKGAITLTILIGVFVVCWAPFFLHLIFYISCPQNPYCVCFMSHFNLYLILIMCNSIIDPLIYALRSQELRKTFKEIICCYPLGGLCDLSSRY
#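 material = U2OS cells stably expressing human melanocortin 4 receptor (MC4R) | also added = Melanotan II challenge | dosing = single nominal compound dose of 6.5 µM | detection = TR-FRET with Eu-cAMP and labeled anti-cAMP, 671 nm | replication = singlicate | timing = compound 30 min, challenge 1 h, detection 1 h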
# MC4R barr agon: activates human MC4R beta-arrestin recruitment | activation, % at 8.9 µM | P32245 | actives 0.98% (n = 360,000) | U2OS MC4R beta-arrestin complementation, luminescence; percent of melanotan II response, DMSO zero | AID 540308;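 active = activation above a per-plate cutoff, the mean activation of sample wells on that plate plus 3 SD, cut at about 8% in these data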
# MsrA inh confirm: confirmation of bovine MsrA inhibitors. actives 41% (n = 2,300). inhibition, % at 15.5 µM. purified bovine MsrA, absorbance read-out. shares compounds with MsrA inhibitor;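 note: coupled to thioredoxin reductase with NADPH and selenocystamine and DMSO as substrate; 0% = vehicle only and 100% = full effect of reference inhibitor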
# Numbers without * were called inactive; x = no result given. The list is not random: actives were taken first. Their share in the collection is about 2.3%. Cut-off read from the data, not from the text of the source, unless noted: active = inhibition above about 4.5%; inactive = the rest.
SMILES,MsrA inhibitor,MsrA act,MC4R antag cAMP,MC4R barr agon,MsrA inh confirm
COc1cccc2sc(N(CCN(C)C)C(=O)/C=C/c3cccs3)nc12,1.5,-3.4,6.7,6.7,x
Cc1ccc2c(c1)N(CC(=O)NCc1cccs1)C(=O)CO2,0.2,-1.5,1.8,-3.6,x
CCOC(=O)/C(C#N)=C/Nc1ccccc1OC,12.3*,-17.4,-6.9,1.5,12.4*
Cc1ccc(C(=O)COC(=O)c2ccc(-c3cnc4ccccc4n3)cc2)cc1C,1.0,-4.4,6.0,-1.8,x
O=Cc1ccc(-c2cccc([N+](=O)[O-])c2)o1,1.9,-6.2,-1.1,-2.1,x
O=C(N/N=C/c1ccc[nH]1)c1cc(-c2cccs2)nc2ccccc12,4.9*,-2.1,12.8,-0.5,4.5
O=C(N/N=C/c1ccc[nH]1)c1ccc2c(c1)OCO2,5.1*,-2.7,1.9,-2.1,4.0
CN1/C(=C\C(=O)Nc2ccc(Cl)cc2)C(C)(C)c2ccccc21,2.9,-3.3,9.8,-1.1,x
Cc1ccc(NC(=O)c2cc(-n3cnnc3)ccc2Cl)cc1,0.5,-12.0,2.0,-1.4,x
c1csc(-c2nnc(-c3ccc(N4CCOCC4)cc3)o2)c1,5.2*,-3.3,15.1,-1.4,3.9
COc1cccc(-c2cc(CNC(=O)[C@H]3O[C@@H](n4cnc5c(N)ncnc54)[C@H](O)[C@@H]3O)no2)c1,-1.1,-2.0,x,x,x
CCN(C(=O)CSc1nnc(Cc2cccc3ccccc23)n1N)C1CCS(=O)(=O)C1 (stereo unspecified),-0.6,-7.8,0.7,2.6,x
COc1ccc(/C=C/C(=O)Nc2nc(C)c(C(=O)N(C)C)s2)cc1OC,5.7*,-4.9,9.1,-1.0,4.5
CCc1ccccc1OCC(=O)Nc1cccc(S(=O)(=O)N2CCCC2)c1,-0.9,-6.8,4.0,2.5,x
C=C(C)Cn1c(N)cc(=O)nc1SCC(=O)Nc1cccc(C(F)(F)F)c1,0.7,1.6,-0.1,-3.7,x
Cc1c(C#N)c(N=CN(C)C)c(C(=O)c2ccccc2)n1-c1ccc(Br)cc1,5.3*,-9.2,2.7,3.1,7.3*
Cc1occc1C(=O)NNC(=O)C1CCCCC1,-0.2,-3.3,20.7,-0.2,x
CC(C)Nc1c([N+](=O)[O-])c(=O)oc2ccccc12,2.0,-1.5,4.7,0.0,x
CC(/C=N/NC(=O)CN1CCN(Cc2ccc(Cl)cc2)CC1)=C\c1ccco1,2.6,-9.4,2.1,2.4,x
C=CCONC(=O)Cc1ccccc1,-0.1,-13.7,7.5,2.9,x
C=CCc1c(C)nc(C)nc1N/N=C/c1ccc(N(C)C)cc1,6.8*,-14.7,-12.2,1.6,5.0*
COc1ccc(/C=C(\C#N)C(=O)N2COCC2(C)C)cc1,5.1*,-1.8,-1.7,-1.8,3.3
COc1ccc(/C=C(/C#N)S(=O)(=O)c2ccc(C)cc2)cc1,-0.1,-0.8,10.0,0.5,x
Cc1ccc(NS(=O)(=O)c2cc(-c3n[nH]c(=O)c4ccccc34)ccc2C)cc1,5.2*,-1.2,-6.2,-1.3,5.0*
CCOc1ccc(C(=S)N2CCOCC2)cc1OC,0.5,1.1,0.2,-0.9,x
SMILES,MsrA inhibitor,MsrA act,MC4R antag cAMP,MC4R barr agon,MsrA inh confirm
O=C1CC(NS(=O)(=O)c2ccc([N+](=O)[O-])cc2)CN1c1ccc(Cl)cc1 (stereo unspecified),-1.7,1.6,13.5,3.8,x
CCOC(=O)C(C)(C)N(Cc1cccc(C)c1)S(=O)(=O)c1cccc([N+](=O)[O-])c1,0.2,-2.8,4.7,0.0,x
COc1ccc(OCc2cc(C(=O)N3CCCCCCC3)no2)c(Cl)c1,0.2,-3.5,-1.6,-2.5,x
CNc1ncnc2sc(-c3ccccc3)cc12,4.0,-4.7,1.4,-1.5,x
COc1ccc(N2CCN(S(=O)(=O)c3cccc(C(F)(F)F)c3)CC2)cc1,1.6,-3.2,4.9,1.4,x
Cc1ccc(-c2ccc(/C=N/n3cnnc3)o2)cc1Cl,5.0*,-2.9,5.4,-1.1,3.5
CC(=O)c1ccccc1OCCOc1ncnc2sccc12,-1.0,-3.8,8.2,-1.4,x
Cc1ccc([C@H]2C[C@H](n3cc(COC(=O)c4ccccc4)nn3)[C@@H](O)CN2C(=O)C2CCCCC2)cc1,1.9,-1.6,4.5,0.1,x
O=C(Nc1ccc(C(=O)O)cc1)/C(=C\c1ccco1)NC(=O)c1ccco1,4.8*,-5.0,-5.8,-1.1,4.9*
CS(=O)(=O)Nc1ccc(-c2cn3cccnc3n2)cc1,4.8*,-4.0,2.0,-1.3,2.6
CC(=O)Nc1cc(-c2ccc(S(C)(=O)=O)cc2)cn2c(-c3ccc(F)cc3)cnc12,-0.1,-15.2,9.8,1.7,x
Cc1nc(NC(=O)c2ccc(Br)s2)sc1C(=O)N(C)C,5.0*,-12.6,0.7,-0.4,2.1
COc1ccc(C=CC(=O)c2ccc(OC)c(OC)c2)cc1O,4.7*,-11.4,-13.8,-1.2,2.7
CCCC(C(=O)Nc1nccs1)c1ccccc1 (stereo unspecified),21.4*,-3.0,13.4,2.0,0.0
c1ccc(C[C@H]2CNCCN2CC2CCCCC2)cc1,0.0,-3.6,-5.6,1.3,x
O=S(=O)(NC(=S)NC1CCCCC1)c1ccc(Br)cc1,0.1,-0.4,-2.5,-2.3,x
N#C/C(=C(\O)c1ccco1)c1ccccn1,5.1*,-4.0,14.2,-0.4,2.0
N#C/C(=C(/O)CN1CCOCC1)c1nc2ccccc2s1,4.8*,-14.3,-3.5,1.3,3.5
CCOC(=O)/C(C#N)=C/Nc1ccsc1C(C)=O,13.7*,-7.9,2.7,-1.0,7.2*
CN1c2ccsc2/C(=N/Nc2ccccc2)CS1(=O)=O,5.3*,-6.8,-4.3,-0.7,3.3
COc1ccc(NS(=O)(=O)c2cccc(C(=O)NN=Cc3cc(Br)c(O)c(Br)c3)c2)cc1,5.7*,-5.8,-7.3,-1.2,4.9*
S=C1NC2(CCCC2)Nc2ccccc21,9.1*,-14.7,4.4,-1.3,8.7*
O=C(O)/C(=C\c1ccc(-c2ccc(F)cc2)o1)c1ccccc1,4.7*,-9.8,-4.7,4.8,2.8
CCOP(=O)(OCC)c1nc(-c2cccc3ccccc23)oc1N1CCCCC1,-0.2,-3.6,7.3,-4.3,x
COc1cc(/C=N/NC(=O)c2ccc3nc[nH]c3c2)ccc1O,4.2,-3.6,-1.3,-0.2,x
SMILES,MsrA inhibitor,MsrA act,MC4R antag cAMP,MC4R barr agon,MsrA inh confirm
CC(=O)Nc1ccc(NC(=O)/C=C/c2ccc3c(c2)OCO3)cc1,5.5*,-4.7,4.7,-0.6,4.3
Nc1ccc(C(=O)N/N=C2\CCCc3c2[nH]c2ccccc32)cc1,5.3*,-5.8,0.3,-2.1,7.1*
O=C(N/N=C/c1ccc(O)c(O)c1)c1ccc(-n2cnnn2)cc1,4.8*,-2.9,1.0,-1.6,4.6*
CCOc1cccc(C2c3c(oc4ccccc4c3=O)C(=O)N2c2ccccn2)c1 (stereo unspecified),-0.1,x,x,x,x
Nc1ncnc(NCc2ccccc2)c1[N+](=O)[O-],4.9*,-10.1,-14.6,2.0,1.6
O=C(O)CCCNC(=O)/C(=C\C=C\c1ccccc1)NC(=O)c1ccccc1Cl,5.8*,1.0,-4.7,-2.2,3.1
CO/N=C/C(C#N)=C/c1ccc(OC)cc1,6.7*,-7.2,-4.9,-1.7,4.8*
Cc1ccsc1/C=N\NC(=O)c1ccc2c(c1)OCO2,5.1*,-0.3,8.0,-0.1,5.5*
